Experiments:
[1] = target: T1, Polyunsaturated fatty acid lipoxygenase ALOX12 (Homo sapiens, UniProt P18054); assay: Inhibitory concentration against human platelet 12-lipoxygenase; format: functional
T1 sequence (P18054 whole entry): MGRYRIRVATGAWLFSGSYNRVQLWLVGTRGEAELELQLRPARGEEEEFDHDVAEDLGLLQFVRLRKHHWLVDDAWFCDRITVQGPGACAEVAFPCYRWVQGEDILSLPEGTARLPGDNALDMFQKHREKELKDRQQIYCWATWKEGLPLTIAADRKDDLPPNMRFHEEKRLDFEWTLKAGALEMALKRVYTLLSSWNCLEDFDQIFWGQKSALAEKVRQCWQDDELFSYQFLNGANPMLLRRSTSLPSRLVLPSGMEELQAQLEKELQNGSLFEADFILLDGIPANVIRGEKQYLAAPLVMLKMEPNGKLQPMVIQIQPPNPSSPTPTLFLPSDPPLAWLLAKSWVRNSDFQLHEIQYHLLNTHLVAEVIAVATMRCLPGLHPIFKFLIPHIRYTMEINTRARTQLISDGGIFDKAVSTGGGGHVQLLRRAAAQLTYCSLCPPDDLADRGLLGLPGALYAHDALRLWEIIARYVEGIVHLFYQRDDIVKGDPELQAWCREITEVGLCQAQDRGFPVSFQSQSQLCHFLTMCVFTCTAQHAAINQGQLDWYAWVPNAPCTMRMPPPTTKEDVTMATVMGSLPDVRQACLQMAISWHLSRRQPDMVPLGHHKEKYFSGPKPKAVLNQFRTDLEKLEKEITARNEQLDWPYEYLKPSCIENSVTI
Outline: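 Cytoplasmic fraction of lysed human platelets, diluted to give 50% AA conversion, preincubated with inhibitor 5 min at 37 °C in 0.1 M Tris-HCl pH 8.0 with 1 mM glutathione and 10 μM indomethacin. 1-[14C]AA added, 15 min at 37 °C; 12-HETE separated by TLC and counted.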

[2] = Duration of action where maximum inhibition of LTB4 formation is achieved at 1 mg/kg po; format: functional, organism-based; design: dose 1 mg/kg; conditions: Canis lupus familiaris
Outline: (§1)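 Beagle dogs (8–15 kg, fasted 16–18 h, water allowed) dosed by oral intubation as suspension in 3% cornstarch/0.33% Tween 80/5% PEG 400 in water, 5 mL/kg. Jugular blood at -1, 0, 0.25, 0.5, 1, 3, 6, 9, 24 h; 1-mL aliquots stimulated 15 min at 37 °C with A23187 100 μM plus fMLP 10 μM (final); plasma LTB4 by RIA. DA read graphically: time from maximum inhibition to 50% of maximum.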

[3] = target: T2, Polyunsaturated fatty acid 5-lipoxygenase (Homo sapiens) (UniProt P09917); assay: Ex vivo inhibition of LTB-4 determined by measurement of A-23187-stimulated LTB-4 production in dog blood at 1 mg/kg iv; format: functional, organism-based; design: dose 1 mg/kg
T2 sequence (whole entry): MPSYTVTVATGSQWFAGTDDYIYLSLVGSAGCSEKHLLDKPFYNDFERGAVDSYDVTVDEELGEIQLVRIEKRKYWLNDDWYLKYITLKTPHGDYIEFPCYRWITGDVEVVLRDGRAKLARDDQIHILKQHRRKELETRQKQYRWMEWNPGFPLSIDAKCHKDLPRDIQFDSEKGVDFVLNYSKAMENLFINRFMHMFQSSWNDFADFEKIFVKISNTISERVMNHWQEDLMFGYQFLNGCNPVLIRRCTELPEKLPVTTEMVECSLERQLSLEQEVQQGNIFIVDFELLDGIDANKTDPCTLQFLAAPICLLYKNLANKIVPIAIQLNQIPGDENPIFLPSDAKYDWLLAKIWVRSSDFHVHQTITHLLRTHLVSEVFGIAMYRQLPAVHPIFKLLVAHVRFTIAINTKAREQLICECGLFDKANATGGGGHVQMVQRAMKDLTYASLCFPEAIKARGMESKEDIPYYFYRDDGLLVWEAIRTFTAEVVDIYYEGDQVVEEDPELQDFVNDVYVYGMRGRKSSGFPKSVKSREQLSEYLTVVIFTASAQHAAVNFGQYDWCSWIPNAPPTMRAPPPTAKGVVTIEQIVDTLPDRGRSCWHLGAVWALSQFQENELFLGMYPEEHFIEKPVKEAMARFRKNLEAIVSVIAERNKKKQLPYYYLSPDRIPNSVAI
Outline: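 Beagles (8–15 kg, fasted 16–18 h) given iv forearm bolus in DMA/PEG 400 (25:75), 0.1 mL/kg. Jugular blood (serine/heparin) sampled -1 to 24 h; 1-mL aliquots stimulated with A23187 100 μM + fMLP 10 μM final for 15 min at 37 °C, one aliquot unstimulated. Plasma LTB4 by RIA; inhibition versus mean of -1 and 0 h predose values.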

[4] = Duration of action where maximum inhibition of LTB4 formation is achieved at 1 mg/kg iv; format: functional, organism-based; design: dose 1 mg/kg; conditions: Canis lupus familiaris
Outline: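 Beagle dogs (8–15 kg, fasted) given iv bolus in forearm in DMA/PEG 400 (25:75), 0.1 mL/kg. Blood at -1, 0, 0.08, 0.25, 0.5, 1, 3, 6, 9, 24 h; aliquots stimulated with A23187 100 μM + fMLP 10 μM final, 15 min, 37 °C; plasma LTB4 by RIA. DA taken graphically from maximum inhibition to 50%-of-maximum level.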

[5] = target: T2, Polyunsaturated fatty acid 5-lipoxygenase (Homo sapiens); assay: Ex vivo inhibition of LTB4 production by measurement of A-23187-stimulated LTB-4 production in dog blood at 1 mg/kg po.; format: functional, organism-based; design: dose 1 mg/kg; conditions: Canis lupus familiaris, target entry is the homologue from another species
Outline: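 Fasted beagles (8–15 kg) dosed orally by intubation, suspension in 3% cornstarch with 0.33% Tween 80 and 5% PEG 400, 5 mL/kg. Blood at -1, 0, 0.25–24 h stimulated ex vivo with A23187 100 μM + fMLP 10 μM final, 15 min, 37 °C; plasma LTB4 by RIA; percent inhibition relative to mean predose (-1, 0 h) values.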

[6] = Duration of action where maximum inhibition of LTB4 formation is achieved at 3 mg/kg po; format: functional, organism-based; design: dose 3 mg/kg; conditions: Canis lupus familiaris; outline: as §1
[7] = tested on: Arachidonate 5-lipoxygenase (Canis lupus familiaris); assay: Ex vivo inhibition of LTB-4 determined by measurement of A-23187-stimulated LTB-4 production in dog blood at 3 mg/kg po; conditions: target entry is the homologue from another species
[8] = tested on: Arachidonate 5-lipoxygenase (Canis lupus familiaris); assay: Ex vivo inhibition of LTB-4 determined by measurement of A-23187-stimulated LTB-4 production in dog blood at 10 mg/kg po; conditions: target entry is the homologue from another species
[9] = Duration of action where maximum inhibition of LTB4 formation is achieved at 10 mg/kg po; format: functional, organism-based; design: dose 10 mg/kg; conditions: Canis lupus familiaris; outline: as §1
[10] = Duration of action is where maximum inhibition of LTB4 formation is achieved at 1 mg/kg po; format: functional, organism-based; design: dose 1 mg/kg; conditions: Canis lupus familiaris; outline: as §1
[11] = target: T3, Prostaglandin G/H synthase (cyclooxygenase) (Ovis aries, UniProt P05979+P79208); assay: Inhibitory concentration against sheep seminal vesicle Prostaglandin G/H synthase; format: functional, tissue-based
T3 sequence (P05979 whole entry): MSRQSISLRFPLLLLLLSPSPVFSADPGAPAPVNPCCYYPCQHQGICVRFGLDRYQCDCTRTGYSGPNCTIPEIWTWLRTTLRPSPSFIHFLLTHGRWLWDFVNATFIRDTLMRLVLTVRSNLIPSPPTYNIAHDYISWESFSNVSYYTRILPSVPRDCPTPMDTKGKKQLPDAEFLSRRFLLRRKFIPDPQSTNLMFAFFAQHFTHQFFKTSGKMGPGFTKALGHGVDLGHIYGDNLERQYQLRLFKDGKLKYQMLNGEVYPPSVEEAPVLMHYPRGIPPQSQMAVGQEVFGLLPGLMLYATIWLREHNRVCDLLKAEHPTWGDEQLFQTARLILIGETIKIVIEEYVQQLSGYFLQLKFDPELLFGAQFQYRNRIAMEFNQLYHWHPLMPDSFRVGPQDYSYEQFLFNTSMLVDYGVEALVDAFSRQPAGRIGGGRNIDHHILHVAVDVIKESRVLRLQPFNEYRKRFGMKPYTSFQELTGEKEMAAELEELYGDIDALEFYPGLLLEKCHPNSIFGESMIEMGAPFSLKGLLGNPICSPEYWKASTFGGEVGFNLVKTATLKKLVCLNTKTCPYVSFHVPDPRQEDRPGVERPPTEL
T3 sequence (P79208 whole entry): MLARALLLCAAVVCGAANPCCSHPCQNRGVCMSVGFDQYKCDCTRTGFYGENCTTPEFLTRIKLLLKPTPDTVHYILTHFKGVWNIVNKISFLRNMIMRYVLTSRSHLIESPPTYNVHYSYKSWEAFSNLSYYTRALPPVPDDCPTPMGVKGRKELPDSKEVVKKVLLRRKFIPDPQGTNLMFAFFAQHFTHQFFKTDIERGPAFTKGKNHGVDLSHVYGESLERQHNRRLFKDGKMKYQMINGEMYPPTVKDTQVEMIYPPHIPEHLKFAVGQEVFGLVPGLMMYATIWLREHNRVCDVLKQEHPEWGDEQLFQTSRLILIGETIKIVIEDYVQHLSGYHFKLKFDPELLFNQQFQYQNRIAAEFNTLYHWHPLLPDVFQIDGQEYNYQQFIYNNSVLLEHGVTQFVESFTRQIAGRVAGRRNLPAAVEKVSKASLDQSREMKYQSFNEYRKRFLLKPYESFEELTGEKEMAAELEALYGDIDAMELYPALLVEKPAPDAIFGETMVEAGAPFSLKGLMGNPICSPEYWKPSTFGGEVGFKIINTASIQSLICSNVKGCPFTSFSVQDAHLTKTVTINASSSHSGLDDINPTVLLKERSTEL
Outline: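 Lyophilized sheep seminal vesicle microsomes as cyclooxygenase source; conversion of [14C]AA to PGE2 with compounds over a wide concentration range in 0.1 M Tris-HCl pH 8.4 (or 1% ethanol). PGs extracted into ethyl acetate, separated by TLC, PGE2 zones counted by scintillation.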

Row | Duration [2] [h] | inhibition [3] [%] | Duration [4] [h] | inhibition [5] [%] | SMILES | also measured
1 |  |  |  |  | CC(c1cc2ccccc2s1)N(O)C(N)=O (stereo not drawn) [ZILEUTON] | IC50 [1]: 55000 nM
2 | 4.8 | > 95 | 7.4 | > 95 | NC(=O)N(O)CC1COc2ccc(Oc3ccccc3)cc2C1 (stereo not drawn) | 
3 |  |  |  |  | CCCCCCOc1ccc2c(c1)C=C(CN(O)C(N)=O)CO2 | Duration [6]: 2.2 h; inhibition [7]: 60%
4 |  |  |  |  | NC(=O)N(O)CC1=Cc2cc(Br)ccc2OC1 | inhibition [8]: > 95%; Duration [9]: 3.8 h
5 |  | > 95 |  | > 95 | NC(=O)N(O)CC1=Cc2cc(Oc3ccccc3)ccc2OC1 | Duration [6]: 35 h; IC50 [1]: 640 nM; Duration [10]: 14 h
6 | 2.6 |  |  | 65 | CC1(C)Oc2ccc(Oc3ccccc3)cc2C=C1CN(O)C(N)=O | 
7 |  | 82 | 3 |  | NC(=O)N(O)CC1=Cc2cc(OCc3ccc(C(F)(F)F)cc3)ccc2OC1 | inhibition [8]: > 95%; Duration [9]: > 6 h
8 |  |  |  | 80 | C=CCNC(=O)N(O)CC1=Cc2cc(Oc3ccccc3)ccc2OC1 | Duration [10]: 4.2 h
9 |  | > 95 |  | > 95 | NC(=O)N(O)CC1=Cc2cc(Oc3ccc(F)cc3)ccc2OC1 | Duration [10]: 13 h
10 | 9 | > 95 | 5 | > 95 | CC1Oc2ccc(Oc3ccccc3)cc2C=C1CN(O)C(N)=O (stereo not drawn) | 
11 | 1 |  |  | 60 | NC(=O)N(O)CC1=Cc2cc(-c3ccccc3)ccc2OC1 | 
12 | 4 |  |  | > 90 | NC(=O)N(O)CC1=Cc2cc(OCCCc3ccccc3)ccc2OC1 | Duration [6]: > 6 h; inhibition [7]: > 95%
13 | 11 | > 95 | 8.4 | > 95 | CNC(=O)N(O)CC1=Cc2cc(Oc3ccccc3)ccc2OC1 | 
14 |  | > 95 | 8.1 |  | CCCNC(=O)N(O)CC1=Cc2cc(Oc3ccccc3)ccc2OC1 | 
15 | 2.8 |  |  | 91 | CC1Oc2ccc(OCc3ccccc3)cc2C=C1CN(O)C(N)=O (stereo not drawn) | 
16 |  |  | 1.2 |  | COc1ccc2c(c1)C=C(CN(O)C(N)=O)CO2 | Duration [9]: > 6 h
17 |  | > 95 | 20 | > 95 | CNC(=O)N(O)CC1=Cc2cc(Oc3ccc(F)cc3)ccc2OC1 | Duration [6]: 42 h; IC50 [11]: > 100000 nM; IC50 [1]: 410 nM; Duration [10]: 15 h
18 | 3.8 | > 95 | 5.1 | 60 | CCNC(=O)N(O)CC1=Cc2cc(Oc3ccccc3)ccc2OC1 | 
19 |  | > 95 | 19 | 59 | NC(=O)N(O)CC1=Cc2cc(OCc3ccccc3)ccc2OC1 | Duration [10]: 5 h; inhibition [8]: > 95%; Duration [9]: > 6 h; inhibition [7]: > 95%
